Measurements from different studies.
Each line is one published result; the experiments were not run side by side.
Target: Mitogen-activated protein kinase kinase kinase 10 (MAP3K10, Homo sapiens, UniProt Q02779)

effect on	method	tested at	remaining binding [%]	SMILES
binding	–	1 µM	92	N[C@H]1CCN(c2nccc(-c3cnn4ncccc34)n2)C1
binding	competition with immobilised ligand	1 µM	100	CCN1CCN(Cc2ccc(C(=O)Nc3ccc(C)c(Oc4ccc5c(c4)CC(=O)N5)c3)cc2C(F)(F)F)CC1
binding	–	1 µM	100	CN(C)c1ncc(F)c(-c2cnn3ncccc23)n1
binding	competition with immobilised ligand	1 µM	91	Nc1ncc2c(n1)-c1c([nH]c3ccc(C#CC4CC4)cc13)CCCC2
cell-free assay	competition with immobilised ligand	1 µM	92	Cc1c(NC(=O)c2cc(C(N)=O)nc3cc(F)ccc23)c(C(F)(F)F)nn1Cc1ccc(C#N)cc1
binding	–	1 µM	100	Cc1cnn2ncc(-c3ccnc(N(C)C)n3)c2c1
binding	competition with immobilised ligand	1 µM	100	O=C(NCC1CCOCC1)c1n[nH]cc1NC(=O)c1c(F)cccc1F
binding	competition with immobilised ligand	1 µM	0	O=C(c1ccc(Nc2ncc(Cl)c(-c3ccc(Cl)s3)n2)cc1)N1CCC(N2CCCC2)CC1
cell-free assay	competition with immobilised ligand	1 µM	95	CC(=O)N1CCC(c2ccc(C(=O)NC(=N)N)cc2C(F)(F)F)CC1
binding	competition with immobilised ligand	1 µM	21	O=C(c1ccc(Nc2nccc(-c3cc4ccccc4s3)n2)cc1)N1CCC(N2CCCC2)CC1
cell-free assay	competition with immobilised ligand	1 µM	75	CN(C(=O)c1ccccc1)c1cc(N(C)c2ccc3c(c2)CCc2ccc(C(=O)NCCN4CCOCC4)cc2C3=O)ccc1F
binding	–	1 µM	76	CN(c1nccc(-c2cnn3ncccc23)n1)C1CC1
binding	competition with immobilised ligand	0.1 µM	82	C[C@@H](c1ccc(-n2cnc3c(N)ncnc32)cc1)N1CCc2nn(C)c(Cc3ccccc3)c2C1=O
binding	–	1 µM	0	CN(CCCC(F)(F)F)c1nccc(-c2cnn3ncccc23)n1
binding	competition with immobilised ligand	1 µM	79	COc1cnc(Nc2cccc(S(N)(=O)=O)c2)nc1N1CCN(c2ccccc2)C(=O)C1
cell-free assay	competition with immobilised ligand	1 µM	100	C[C@H](c1cccc(C#N)c1)n1cc(Cl)cc(C(N)=O)c1=N
binding	–	1 µM	78	COc1ccnn2ncc(-c3ccnc(N(C)C)n3)c12
cell-free assay	competition with immobilised ligand	0.1 µM	68	CNC(=O)c1ccc(Nc2ncc(C(F)(F)F)c(NCc3nccnc3N(C)S(C)(=O)=O)n2)cc1
binding	competition with immobilised ligand	1 µM	3	O=C(NCCCN1CCOCC1)c1ccc(Nc2ncc(Cl)c(-c3ccc(Cl)s3)n2)cc1
cell-free assay	competition with immobilised ligand	1 µM	95	Cc1cc(-n2nc(Cc3cc(F)cc(C(F)(F)F)c3)nc2C)ccc1C(N)=O
binding	competition with immobilised ligand	1 µM	86	CNC(=O)[C@@H]1CC[C@@H](n2c(-c3ccc4cnccc4c3)nc3ccc(C(=O)NCc4cccc(C(N)=O)c4)cc32)C1
